According to PubChem BioAssay AID624393 (The Scripps Research Institute Molecular Screening Center, 2012):
Where “and” joins values, the source holds several entries; their conditions need not be identical. Equal entries are not always repeated.

Target: Induced myeloid leukemia cell differentiation protein Mcl-1 (Homo sapiens) (UniProt Q07820)
Experiment: MCL1 binding to BIM-BH3 peptide, inhibitors, late-stage follow-up, biochemical, fluorescence polarization, assay provider data, probe compound (AID 624393)
Details: GST-MCL1 / FITC-Bim BH3 peptide
How it was run: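 signal = fluorescence polarization (mP) | assay system = E. coli-expressed GST-MCL1 fusion protein with FITC-labelled Bim BH3 peptide | input = GST-MCL1 fusion protein at 12.5 nM | doses = compound dilution series in DMSO | buffer or medium = PBS with 0.001% Brij | times = 20 min at room temperature | probe or stimulus = FITC-labelled Bim BH3 peptide probe at 4 nM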

Chain of Induced myeloid leukemia cell differentiation protein Mcl-1 (Homo sapiens) (Q07820 whole entry, looked up): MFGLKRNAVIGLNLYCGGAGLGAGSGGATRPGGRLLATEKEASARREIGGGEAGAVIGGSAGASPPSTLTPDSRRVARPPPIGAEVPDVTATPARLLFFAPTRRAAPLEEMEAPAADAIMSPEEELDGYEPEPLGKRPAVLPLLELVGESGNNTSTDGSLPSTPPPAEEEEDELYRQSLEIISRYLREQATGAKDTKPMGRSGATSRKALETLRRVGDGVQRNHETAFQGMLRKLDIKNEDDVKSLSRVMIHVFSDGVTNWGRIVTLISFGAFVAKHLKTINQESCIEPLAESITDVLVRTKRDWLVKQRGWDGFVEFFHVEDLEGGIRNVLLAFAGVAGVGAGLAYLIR

IC50: 250 nM and 310 nM
Structure (SMILES): CCN1CCN(C(c2ccc(C(F)(F)F)cc2)c2ccc3cccnc3c2O)CC1 (stereo unspecified)
